Results from different studies.
Compare with care: the assays were run in different laboratories.
Target: STE20/SPS1-related proline-alanine-rich protein kinase (STK39, Homo sapiens, UniProt Q9UEW8)

C=CC(=O)N1CCC(C(=O)NCC(=O)N2CCN(c3nc(-c4cnc(N)nc4C(F)F)nc(N4CCOCC4)n3)CC2)CC1 — remaining binding (binding, competition with immobilised ligand; 1 µM): 76%
COc1ncc2cc3ccccc3nc2c1C#N — remaining binding (cell-free assay, competition with immobilised ligand; 5 µM): 100%
Nc1ncc2c(n1)-c1c([nH]c3ccc(C#CC4CC4)cc13)CCCC2 — remaining binding (binding, competition with immobilised ligand; 1 µM): 53%
FC(F)(F)c1ccc2c(c1)nc(-c1cccnc1)n2C1CC1 — remaining binding (cell-free assay, competition with immobilised ligand; 1 µM): 100%
FC(F)(F)Oc1cccc(-c2cnc3ccc(-c4ccncc4)nn23)c1 — remaining binding (binding, competition with immobilised ligand; 5 µM): 83%
F[C@@H]1CCN(c2nccc(-c3cnn4ncccc34)n2)C1 — remaining binding (binding; 1 µM): 57%
CCCOc1ccc([C@@H]2[C@@H](C(=O)O)[C@H](c3ccc4c(c3)OCO4)CN2CC(=O)Nc2c(CC)cccc2CC)cc1 — remaining binding (cell-free assay, competition with immobilised ligand; 1 µM): 78%
O=C(c1ccc(Nc2ncc(Cl)c(-c3cc4ccccc4s3)n2)cc1)N1CCC(N2CCCC2)CC1 — remaining binding (binding, competition with immobilised ligand; 1 µM): 36%
Cc1nc(C2CCN(C(=O)c3ccc(OC(F)(F)F)cc3N)CC2)c2ncc(N3CCN(C)CC3)cc2n1 — remaining binding (cell-free assay, competition with immobilised ligand; 1 µM): 100%
C[C@H]1CCN(c2nccc(-c3cnn4ncccc34)n2)C1 — remaining binding (binding; 1 µM): 62%
O=C(NCCCN1CCOCC1)c1ccc(Nc2ncc(Cl)c(-c3ccc(Cl)s3)n2)cc1 — remaining binding (binding, competition with immobilised ligand; 1 µM): 54%
O=C(Nc1c[nH]nc1C(=O)NC1CCNCC1)c1cc(F)cc(F)c1 — remaining binding (binding, competition with immobilised ligand; 1 µM): 67%
CN(c1nccc(-c2cnn3ncccc23)n1)C1CC1 — remaining binding (binding; 1 µM): 100%
CNC(=O)[C@@H]1CC[C@@H](n2c(-c3ccc4cnccc4c3)nc3ccc(C(=O)NCc4cccc(C(N)=O)c4)cc32)C1 — remaining binding (binding, competition with immobilised ligand; 1 µM): 100%
CN(C)c1nccc(-c2cnc3ncccn23)n1 — remaining binding (binding; 1 µM): 51%
CS(=O)(=O)NCC[C@H](NC(=O)c1cncc2c1cnn2-c1ccc(F)cc1)c1ccnc(S(C)(=O)=O)c1 — remaining binding (cell-free assay, competition with immobilised ligand; 1 µM): 80%
c1cnn2ncc(-c3ccnc(N4CCC45COC5)n3)c2c1 — remaining binding (binding; 1 µM): 41%
O=C(Nc1cccnn1)N1CCC(=Cc2cccc(Oc3ccc(C(F)(F)F)cn3)c2)CC1 — remaining binding (cell-free assay, competition with immobilised ligand; 1 µM): 100%
O=C(c1ccc(Nc2nccc(-c3cc4ccccc4s3)n2)cc1)N1CCC(N2CCCC2)CC1 — remaining binding (binding, competition with immobilised ligand; 1 µM): 85%
N[C@@H]1CCN(c2nccc(-c3cnn4ncccc34)n2)C1 — remaining binding (binding; 1 µM): 100%
N#CC1(c2ccccn2)CCN(Cc2cc(C(=O)N3CCCC3)c(=O)n3ccccc23)CC1 — remaining binding (cell-free assay, competition with immobilised ligand; 1 µM): 75%
